Experimental findings from ChEMBL document CHEMBL3098051, “Rational design and synthesis of novel dibenzo[b,d]furan-1,2,3-triazole conjugates as potent inhibitors of Mycobacterium tuberculosis” (Eur J Med Chem, 2014) are described below.

The subject of data set [1] is Mycobacterium tuberculosis. The experiment in a line: Antimycobacterial activity against Mycobacterium tuberculosis H37Rv ATCC 27294 assessed as parasite growth inhibition after 28 days by agar dilution method. Type of data set: functional. The settings on record: H37Rv ATCC 27294, 672 h. The method in brief:
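Inoculum from fresh Middlebrook 7H11 agar slants with OADC supplement, adjusted to 1 mg/mL wet weight in 0.05% Tween 80 saline and diluted to about 10^7 cfu/mL. Suspension was spotted onto 7H11 agar tubes containing 10-fold serial drug dilutions and incubated at 37 °C. Read at 28 days. MIC was the lowest concentration completely inhibiting growth, run in triplicate at pH 7.40.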
(In general: In agar dilution, organisms are placed on agar that contains the substance at set levels.)

For another data set, the system named is HEK-293T. Description: Cytotoxicity against HEK293T cells after 72 hrs by MTT assay. The settings on record: Homo sapiens. Type of data set: cell-based. In a few lines:
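Human embryonic kidney 293T cells were exposed to compound for 72 h. Viability was read by cellular conversion of MTT to formazan, and percentage growth of cells was reported.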

Data set [2] is described as follows: Selectivity index, ratio of IC50 for HEK293T cells to MIC for Mycobacterium tuberculosis H37Rv ATCC 27294. In kind it is toxicity, cell-based, HEK-293T. The conditions noted are these: human, read-out: Selectivity Index. The method in brief: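 SI was taken as the approximated IC50 in HEK293T cells (72 h MTT) relative to MIC against H37Rv (agar dilution, 28 days). SI above 10 was counted as nontoxic.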

Data set [3] can be described thus: Cytotoxicity against HEK293T cells at 50 ug/ml after 72 hrs by MTT assay. In kind it is cell-based, HEK-293T. The conditions noted are these: human, read-out: INH. In general terms: Formazan colour is commonly taken as a measure of viable cells.

Converted amounts (≈) assume the structure as drawn. Some results are limits rather than exact numbers.

As usually defined, the MIC is the smallest concentration in the dilution series that meets the test's criterion for growth inhibition. On to `CO[C@H]1/C=C/O[C@@]2(C)Oc3c(C)c(O)c4c(O)c(c(/C=N/N5CCN(C)CC5)c(O)c4c3C2=O)NC(=O)/C(C)=C\C=C\[C@H](C)[C@H](O)[C@@H](C)[C@@H](O)[C@@H](C)[C@H](OC(C)=O)[C@@H]1C` [RIFAMPIN], for which, in data set [1], the MIC turned out to be 0.2 µg/mL (≈ 0.243 µM).

What is called IC50 is the concentration that gives 50% inhibition. In the case of `c1ccc(Cn2cc(-c3ccc4oc5ccccc5c4c3)nn2)cc1`, the IC50 in the data set on HEK-293T is above 50 µg/mL. Besides, the selectivity ratio in data set [2] came to 1. Besides, in data set [3], the cytotoxicity at 72 h, 50 ug/ml came out at 36.1%. The MIC in data set [1] was 50 µg/mL (≈ 154 µM).

With `Cc1ccc(C(C)n2cc(-c3ccc4oc5ccccc5c4c3)nn2)cc1` (centres undefined), inhibition in the data set on HEK-293T was half-maximal at 50 µg/mL (≈ 141 µM) (IC50). The selectivity ratio in data set [2] worked out at 16. Also, the cytotoxicity at 72 h, 50 ug/ml in data set [3] came to 43.1%. Moreover, the MIC in data set [1] came to 3.12 µg/mL (≈ 8.83 µM).

On to `Brc1cccc(Cn2cc(-c3ccc4oc5ccccc5c4c3)nn2)c1`, for which, in the data set with HEK-293T, the 50% inhibitory concentration (IC50) was above 50 µg/mL. Besides, the selectivity ratio in data set [2] is above 10. In data set [3], the cytotoxicity at 72 h, 50 ug/ml was 12%. Further, the MIC in data set [1] is 6.25 µg/mL (≈ 15.5 µM).

As for `O=[N+]([O-])c1ccc(Cn2cc(-c3ccc4oc5ccccc5c4c3)nn2)cc1`, the IC50 with HEK-293T came to 50 µg/mL (≈ 135 µM). In addition, in data set [2], the selectivity ratio amounted to 1. The cytotoxicity at 72 h, 50 ug/ml in data set [3] was 46.3%. In data set [1], the MIC was 50 µg/mL (≈ 135 µM).

Turning to `Brc1ccc(Cn2cc(-c3ccc4oc5ccccc5c4c3)nn2)cc1`, the IC50 in the data set with HEK-293T is above 50 µg/mL. In addition, the selectivity ratio in data set [2] was above 25. Moreover, the cytotoxicity at 72 h, 50 ug/ml in data set [3] worked out at 27.8%. The minimal inhibitory concentration (MIC) in data set [1] was found to be 0.78 µg/mL (≈ 1.93 µM).

In the data set on HEK-293T, `COC(=O)c1ccc(Cn2cc(-c3ccc4oc5ccccc5c4c3)nn2)cc1` yielded an IC50 below 50 µg/mL. Also, the selectivity ratio in data set [2] was 1. For the same compound, the cytotoxicity at 72 h, 50 ug/ml in data set [3] was 58.1%. Also, the MIC in data set [1] was determined as 25 µg/mL (≈ 65.2 µM).

Turning to `NNC(=O)c1ccncc1` [ISONIAZID], the MIC in data set [1] was 0.1 µg/mL (≈ 0.729 µM).

Compound `COc1cccc(Cn2cc(-c3ccc4oc5ccccc5c4c3)nn2)c1` gave an IC50 in the data set with HEK-293T below 50 µg/mL. Besides, in data set [2], the selectivity ratio was 25. Further, the cytotoxicity at 72 h, 50 ug/ml in data set [3] was 62.1%. Moreover, the MIC in data set [1] is 0.78 µg/mL (≈ 2.19 µM).

In the data set on HEK-293T, `CCOC(=O)Cn1cc(-c2ccc3oc4ccccc4c3c2)nn1` came in with an IC50 above 50 µg/mL. Also, the selectivity ratio in data set [2] was above 25. Also, in data set [3], the cytotoxicity at 72 h, 50 ug/ml stood at 38.8%. Further, in data set [1], the minimum inhibitory concentration (MIC) was determined as 1.56 µg/mL (≈ 4.85 µM).

`CC(c1ccc2sc3ccccc3c2c1)n1cc(-c2ccc3oc4ccccc4c3c2)nn1` (centres undefined) displayed an IC50 in the data set on HEK-293T below 50 µg/mL. The selectivity ratio in data set [2] was determined as 1. Besides, the cytotoxicity at 72 h, 50 ug/ml in data set [3] was 61.1%. Also, the MIC in data set [1] came out at 25 µg/mL (≈ 56.1 µM).

On to `COc1ccc(C(C)n2cc(-c3ccc4oc5ccccc5c4c3)nn2)cc1` (centres undefined), for which the IC50 in the data set with HEK-293T is above 50 µg/mL. In addition, the selectivity ratio in data set [2] is above 16. Moreover, in data set [3], the cytotoxicity at 72 h, 50 ug/ml is 18.9%. The MIC in data set [1] was determined as 3.12 µg/mL (≈ 8.45 µM).

Compound `COc1ccc(Cn2cc(-c3ccc4oc5ccccc5c4c3)nn2)cc1` yielded an IC50 in the data set on HEK-293T of 50 µg/mL (≈ 141 µM). The selectivity ratio in data set [2] amounted to 16. In data set [3], the cytotoxicity at 72 h, 50 ug/ml is 52.7%. Besides, the MIC in data set [1] was 3.12 µg/mL (≈ 8.78 µM).

In the case of `CC(c1ccc2oc3ccccc3c2c1)n1cc(-c2ccc3oc4ccccc4c3c2)nn1` (centres undefined), the IC50 with HEK-293T worked out at 50 µg/mL (≈ 116 µM). For the same compound, in data set [2], the selectivity ratio worked out at 1. The cytotoxicity at 72 h, 50 ug/ml in data set [3] came to 52.6%. For the same compound, in data set [1], the minimal inhibitory concentration (MIC) came out at 50 µg/mL (≈ 116 µM).

`CC(c1ccc([N+](=O)[O-])cc1)n1cc(-c2ccc3oc4ccccc4c3c2)nn1` (centres undefined): in the data set on HEK-293T, the IC50 was above 50 µg/mL. For the same compound, the selectivity ratio in data set [2] is 2. Moreover, in data set [3], the cytotoxicity at 72 h, 50 ug/ml was found to be 38.9%. The MIC in data set [1] amounted to 25 µg/mL (≈ 65 µM).

Turning to `CC[C@@H](CO)NCCN[C@@H](CC)CO` [ETHAMBUTOL], the MIC in data set [1] was determined as 3.13 µg/mL (≈ 15.3 µM).

Regarding `OCCCCn1cc(-c2ccc3oc4ccccc4c3c2)nn1`, in the data set on HEK-293T, the IC50 was above 50 µg/mL. Moreover, the selectivity ratio in data set [2] came out at 1. For the same compound, the cytotoxicity at 72 h, 50 ug/ml in data set [3] is 21.9%. Moreover, in data set [1], the MIC is 50 µg/mL (≈ 163 µM).
